The source of these data is ChEMBL document CHEMBL5653631, “A Potent and Selective ULK1 Inhibitor Suppresses Autophagy and Sensitizes Cancer Cells to Nutrient Stress” (iScience, 2018).

The target in assay [1] is Proto-oncogene tyrosine-protein kinase Src (Homo sapiens) (UniProt P12931). Kind of assay: Inhibition of human recombinant SRC at 40 nM related to control ULK1.
In assay [2] the target is Tau-tubulin kinase 1 (Homo sapiens) (UniProt Q5TCY1). Kind of assay: Inhibition of human recombinant TTBK1 at 40 nM related to control ULK1.
Assay [3] concerns the target T1, Serine/threonine-protein kinase Nek11 (Homo sapiens) (UniProt Q8NG66).
T1 sequence (whole entry): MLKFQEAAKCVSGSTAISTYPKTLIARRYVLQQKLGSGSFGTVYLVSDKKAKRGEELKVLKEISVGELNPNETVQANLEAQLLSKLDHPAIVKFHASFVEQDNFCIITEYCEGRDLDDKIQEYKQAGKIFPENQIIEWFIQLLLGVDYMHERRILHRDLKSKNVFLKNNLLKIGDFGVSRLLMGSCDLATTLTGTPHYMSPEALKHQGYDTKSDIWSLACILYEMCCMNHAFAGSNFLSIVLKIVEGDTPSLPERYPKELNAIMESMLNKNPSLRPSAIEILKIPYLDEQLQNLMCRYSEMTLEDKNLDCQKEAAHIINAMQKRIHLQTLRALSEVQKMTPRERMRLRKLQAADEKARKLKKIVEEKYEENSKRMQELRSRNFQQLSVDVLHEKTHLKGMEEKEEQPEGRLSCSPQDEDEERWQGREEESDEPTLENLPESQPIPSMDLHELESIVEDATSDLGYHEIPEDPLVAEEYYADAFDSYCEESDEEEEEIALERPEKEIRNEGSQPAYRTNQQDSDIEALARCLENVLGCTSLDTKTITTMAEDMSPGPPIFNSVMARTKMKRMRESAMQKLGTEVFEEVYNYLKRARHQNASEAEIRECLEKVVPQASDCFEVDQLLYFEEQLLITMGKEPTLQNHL
The assay is described as follows: Inhibition of human recombinant NEK11 at 40 nM in presence of ATP by radiometric assay relative to control.

The target in assay [4] is T2, Aurora kinase C (Homo sapiens) (UniProt Q9UQB9).
T2 sequence (whole entry): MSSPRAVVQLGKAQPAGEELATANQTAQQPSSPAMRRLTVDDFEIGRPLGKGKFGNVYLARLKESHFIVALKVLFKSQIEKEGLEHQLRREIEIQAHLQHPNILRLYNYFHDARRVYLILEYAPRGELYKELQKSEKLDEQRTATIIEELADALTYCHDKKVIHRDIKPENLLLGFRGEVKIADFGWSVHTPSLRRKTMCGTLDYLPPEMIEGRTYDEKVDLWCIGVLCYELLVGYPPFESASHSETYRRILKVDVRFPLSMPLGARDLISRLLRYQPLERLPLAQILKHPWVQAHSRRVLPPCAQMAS
The assay is described as follows: Inhibition of human recombinant AurC at 40 nM in presence of ATP by radiometric assay relative to control. The procedure, abridged:
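Part of a radiometric in vitro activity panel of 327 recombinant human kinases. Each kinase was tested in duplicate at one inhibitor concentration. Activity remaining was expressed as a percentage of the vehicle control, and percent inhibition was taken as 100 minus that value.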

Assay [5] has as its target Calcium/calmodulin-dependent protein kinase type 1G (Homo sapiens) (UniProt Q96NX5). Kind of assay: Inhibition of human recombinant CaMK1g at 40 nM related to control ULK1.
The target of assay [6] is Dual specificity mitogen-activated protein kinase kinase 1 (Homo sapiens) (UniProt Q02750). Kind of assay: Inhibition of human recombinant MAP2K1 at 500 nM in presence of ATP by radiometric assay relative to control.
Chain of Dual specificity mitogen-activated protein kinase kinase 1 (Homo sapiens) (Q02750 whole entry): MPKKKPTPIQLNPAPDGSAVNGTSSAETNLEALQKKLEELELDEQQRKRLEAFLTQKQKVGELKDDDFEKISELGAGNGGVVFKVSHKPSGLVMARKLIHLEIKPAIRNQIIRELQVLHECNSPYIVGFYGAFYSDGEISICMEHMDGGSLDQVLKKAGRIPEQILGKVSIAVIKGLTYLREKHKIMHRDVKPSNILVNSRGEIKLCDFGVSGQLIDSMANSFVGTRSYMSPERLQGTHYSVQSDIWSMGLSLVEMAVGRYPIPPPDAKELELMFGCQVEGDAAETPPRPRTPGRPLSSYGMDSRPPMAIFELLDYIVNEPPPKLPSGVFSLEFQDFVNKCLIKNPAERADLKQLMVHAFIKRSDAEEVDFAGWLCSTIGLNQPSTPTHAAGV
Assay [7] addresses Serine/threonine-protein kinase 25 (Homo sapiens) (UniProt O00506). The assay is described as follows: Inhibition of human recombinant YSK1 at 500 nM related to control ULK1.
For assay [8], the target named is Ribosomal protein S6 kinase alpha-5 (Homo sapiens) (UniProt O75582). Kind of assay: Inhibition of human recombinant MSK1 at 500 nM related to control ULK1.
Chain of Ribosomal protein S6 kinase alpha-5 (Homo sapiens) (O75582 whole entry, looked up): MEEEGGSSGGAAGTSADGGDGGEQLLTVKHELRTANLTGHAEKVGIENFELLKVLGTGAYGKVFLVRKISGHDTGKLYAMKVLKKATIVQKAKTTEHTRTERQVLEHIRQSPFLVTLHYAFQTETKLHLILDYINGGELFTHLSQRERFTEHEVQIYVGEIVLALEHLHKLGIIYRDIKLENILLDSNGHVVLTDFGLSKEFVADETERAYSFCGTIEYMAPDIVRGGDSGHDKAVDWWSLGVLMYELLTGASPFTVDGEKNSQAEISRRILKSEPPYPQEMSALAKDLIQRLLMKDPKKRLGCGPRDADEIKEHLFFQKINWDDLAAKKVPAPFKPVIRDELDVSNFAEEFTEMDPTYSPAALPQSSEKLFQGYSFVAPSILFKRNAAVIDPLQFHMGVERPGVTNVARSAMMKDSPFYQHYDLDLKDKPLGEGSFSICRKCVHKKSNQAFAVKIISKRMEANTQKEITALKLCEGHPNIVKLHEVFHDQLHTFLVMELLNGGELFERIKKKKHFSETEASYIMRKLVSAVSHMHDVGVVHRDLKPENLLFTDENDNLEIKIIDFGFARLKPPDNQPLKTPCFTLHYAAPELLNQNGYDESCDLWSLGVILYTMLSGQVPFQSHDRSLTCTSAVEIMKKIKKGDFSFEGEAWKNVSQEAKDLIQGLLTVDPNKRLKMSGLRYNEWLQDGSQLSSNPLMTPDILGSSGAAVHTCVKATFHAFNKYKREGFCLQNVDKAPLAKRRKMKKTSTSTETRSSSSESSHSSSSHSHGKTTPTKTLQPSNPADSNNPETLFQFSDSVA
For assay [9], the target named is Wee1-like protein kinase (Homo sapiens) (UniProt P30291). Kind of assay: Inhibition of human recombinant Wee1 at 500 nM related to control ULK1.
Chain of Wee1-like protein kinase (Homo sapiens) (P30291 whole entry, looked up): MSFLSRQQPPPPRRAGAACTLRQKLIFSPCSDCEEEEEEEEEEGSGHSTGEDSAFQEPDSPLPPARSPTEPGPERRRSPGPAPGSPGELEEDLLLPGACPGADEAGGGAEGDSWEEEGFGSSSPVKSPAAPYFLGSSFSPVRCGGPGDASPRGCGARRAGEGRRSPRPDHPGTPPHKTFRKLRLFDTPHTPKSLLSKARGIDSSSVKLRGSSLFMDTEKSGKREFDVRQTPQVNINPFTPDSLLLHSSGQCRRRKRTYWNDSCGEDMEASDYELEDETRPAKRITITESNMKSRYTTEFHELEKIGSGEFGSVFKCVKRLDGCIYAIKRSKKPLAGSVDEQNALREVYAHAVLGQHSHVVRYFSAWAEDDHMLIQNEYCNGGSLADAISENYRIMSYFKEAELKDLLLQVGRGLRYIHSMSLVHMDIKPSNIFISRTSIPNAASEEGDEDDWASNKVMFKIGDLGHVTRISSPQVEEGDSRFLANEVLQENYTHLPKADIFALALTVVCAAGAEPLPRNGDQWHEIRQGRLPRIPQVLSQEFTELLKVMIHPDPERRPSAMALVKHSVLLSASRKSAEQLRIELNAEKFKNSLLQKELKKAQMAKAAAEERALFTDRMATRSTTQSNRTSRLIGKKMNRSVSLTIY
Assay [10] concerns the target SRSF protein kinase 1 (Homo sapiens) (UniProt Q96SB4). The assay is described as follows: Inhibition of human recombinant SRPK1 at 15 nM in presence of ATP by radiometric assay relative to control.
Assay [11] addresses Serine/threonine-protein kinase ULK1 (Homo sapiens, UniProt O75385). Kind of assay: Inhibition of human ULK1.
Assay [12] deals with T3, Serine/threonine-protein kinase PLK4 (Homo sapiens) (UniProt O00444).
T3 sequence (whole entry): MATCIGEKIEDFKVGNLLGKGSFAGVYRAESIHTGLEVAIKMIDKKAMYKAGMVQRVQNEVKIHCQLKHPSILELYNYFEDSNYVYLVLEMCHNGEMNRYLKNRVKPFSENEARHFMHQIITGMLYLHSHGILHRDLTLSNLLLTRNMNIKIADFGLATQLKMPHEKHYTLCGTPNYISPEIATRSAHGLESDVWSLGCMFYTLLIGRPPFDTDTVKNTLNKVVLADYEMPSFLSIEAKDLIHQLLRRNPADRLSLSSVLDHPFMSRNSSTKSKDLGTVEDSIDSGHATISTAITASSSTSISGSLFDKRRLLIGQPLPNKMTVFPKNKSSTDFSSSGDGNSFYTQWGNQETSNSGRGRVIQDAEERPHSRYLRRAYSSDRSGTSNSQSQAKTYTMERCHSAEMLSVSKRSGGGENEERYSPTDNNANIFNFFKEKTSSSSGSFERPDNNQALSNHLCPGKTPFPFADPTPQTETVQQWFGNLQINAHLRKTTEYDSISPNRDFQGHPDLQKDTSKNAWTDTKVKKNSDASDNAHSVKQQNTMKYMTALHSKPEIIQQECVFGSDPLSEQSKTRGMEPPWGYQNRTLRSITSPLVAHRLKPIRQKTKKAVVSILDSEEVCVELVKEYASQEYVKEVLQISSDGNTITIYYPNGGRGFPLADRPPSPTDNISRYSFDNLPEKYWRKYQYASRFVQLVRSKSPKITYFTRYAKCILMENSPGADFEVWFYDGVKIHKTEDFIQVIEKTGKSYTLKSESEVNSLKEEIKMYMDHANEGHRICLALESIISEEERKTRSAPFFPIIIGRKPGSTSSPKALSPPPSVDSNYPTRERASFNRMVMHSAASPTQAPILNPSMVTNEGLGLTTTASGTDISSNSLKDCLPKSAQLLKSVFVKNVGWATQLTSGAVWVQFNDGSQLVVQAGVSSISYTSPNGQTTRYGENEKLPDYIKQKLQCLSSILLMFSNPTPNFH
The assay is described as follows: Inhibition of human recombinant PLK4 at 15 nM in presence of ATP by radiometric assay relative to control.

Chain of Serine/threonine-protein kinase 25 (Homo sapiens) (O00506 whole entry, looked up): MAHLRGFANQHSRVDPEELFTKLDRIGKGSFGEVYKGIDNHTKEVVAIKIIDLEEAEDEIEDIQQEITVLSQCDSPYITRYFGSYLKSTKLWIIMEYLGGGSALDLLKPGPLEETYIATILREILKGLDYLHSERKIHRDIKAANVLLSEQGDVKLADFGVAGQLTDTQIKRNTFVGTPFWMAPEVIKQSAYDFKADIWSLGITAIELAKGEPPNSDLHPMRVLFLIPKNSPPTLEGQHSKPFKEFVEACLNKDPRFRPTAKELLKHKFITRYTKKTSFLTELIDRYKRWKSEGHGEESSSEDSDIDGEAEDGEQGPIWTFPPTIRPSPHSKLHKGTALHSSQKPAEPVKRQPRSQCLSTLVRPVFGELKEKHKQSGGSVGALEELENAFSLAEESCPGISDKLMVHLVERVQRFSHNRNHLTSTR
Chain of SRSF protein kinase 1 (Homo sapiens) (Q96SB4 whole entry): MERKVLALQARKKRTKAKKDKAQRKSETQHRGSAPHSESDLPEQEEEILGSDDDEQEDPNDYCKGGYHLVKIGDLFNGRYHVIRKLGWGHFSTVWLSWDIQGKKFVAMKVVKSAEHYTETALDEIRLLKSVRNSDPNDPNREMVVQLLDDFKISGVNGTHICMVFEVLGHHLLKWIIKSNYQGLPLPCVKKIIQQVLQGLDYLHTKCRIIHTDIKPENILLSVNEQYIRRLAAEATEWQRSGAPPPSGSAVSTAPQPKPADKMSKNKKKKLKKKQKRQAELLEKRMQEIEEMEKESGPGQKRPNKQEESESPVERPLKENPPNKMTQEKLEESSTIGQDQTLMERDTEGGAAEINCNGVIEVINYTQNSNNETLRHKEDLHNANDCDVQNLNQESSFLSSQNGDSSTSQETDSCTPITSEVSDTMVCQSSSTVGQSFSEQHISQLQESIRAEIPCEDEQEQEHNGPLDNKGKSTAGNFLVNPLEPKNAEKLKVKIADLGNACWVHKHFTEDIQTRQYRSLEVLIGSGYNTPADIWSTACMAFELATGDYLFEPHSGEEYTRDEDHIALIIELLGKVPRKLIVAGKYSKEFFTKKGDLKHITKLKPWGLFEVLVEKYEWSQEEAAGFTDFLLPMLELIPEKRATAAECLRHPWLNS
Chain of Serine/threonine-protein kinase ULK1 (O75385 whole entry): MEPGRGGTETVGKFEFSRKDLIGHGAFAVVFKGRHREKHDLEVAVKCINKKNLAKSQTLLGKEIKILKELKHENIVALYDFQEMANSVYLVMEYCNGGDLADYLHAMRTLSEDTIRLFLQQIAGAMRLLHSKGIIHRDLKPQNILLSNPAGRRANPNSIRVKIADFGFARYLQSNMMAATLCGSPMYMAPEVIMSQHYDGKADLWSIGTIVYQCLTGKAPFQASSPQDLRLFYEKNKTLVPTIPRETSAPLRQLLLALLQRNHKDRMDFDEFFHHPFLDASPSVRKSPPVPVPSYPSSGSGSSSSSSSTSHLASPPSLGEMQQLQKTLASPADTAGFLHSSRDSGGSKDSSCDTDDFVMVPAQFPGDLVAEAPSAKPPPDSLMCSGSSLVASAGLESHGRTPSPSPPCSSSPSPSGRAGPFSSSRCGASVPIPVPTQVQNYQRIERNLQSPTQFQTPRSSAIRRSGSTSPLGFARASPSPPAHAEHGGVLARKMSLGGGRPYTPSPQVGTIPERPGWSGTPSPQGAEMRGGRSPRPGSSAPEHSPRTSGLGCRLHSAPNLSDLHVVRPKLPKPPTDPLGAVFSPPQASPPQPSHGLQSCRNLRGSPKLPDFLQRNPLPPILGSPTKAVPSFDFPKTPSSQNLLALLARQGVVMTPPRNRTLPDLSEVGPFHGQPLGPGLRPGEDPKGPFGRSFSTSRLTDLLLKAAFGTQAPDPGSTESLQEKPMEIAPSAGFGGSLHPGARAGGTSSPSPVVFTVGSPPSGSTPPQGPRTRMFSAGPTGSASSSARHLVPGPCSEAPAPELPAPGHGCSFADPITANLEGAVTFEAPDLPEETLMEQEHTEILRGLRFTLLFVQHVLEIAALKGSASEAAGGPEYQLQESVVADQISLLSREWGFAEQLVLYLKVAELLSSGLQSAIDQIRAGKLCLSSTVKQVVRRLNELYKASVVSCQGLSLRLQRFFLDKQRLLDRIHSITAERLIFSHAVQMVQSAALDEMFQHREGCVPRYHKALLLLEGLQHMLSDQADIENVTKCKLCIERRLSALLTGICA
Chain of Calcium/calmodulin-dependent protein kinase type 1G (Homo sapiens) (Q96NX5 whole entry): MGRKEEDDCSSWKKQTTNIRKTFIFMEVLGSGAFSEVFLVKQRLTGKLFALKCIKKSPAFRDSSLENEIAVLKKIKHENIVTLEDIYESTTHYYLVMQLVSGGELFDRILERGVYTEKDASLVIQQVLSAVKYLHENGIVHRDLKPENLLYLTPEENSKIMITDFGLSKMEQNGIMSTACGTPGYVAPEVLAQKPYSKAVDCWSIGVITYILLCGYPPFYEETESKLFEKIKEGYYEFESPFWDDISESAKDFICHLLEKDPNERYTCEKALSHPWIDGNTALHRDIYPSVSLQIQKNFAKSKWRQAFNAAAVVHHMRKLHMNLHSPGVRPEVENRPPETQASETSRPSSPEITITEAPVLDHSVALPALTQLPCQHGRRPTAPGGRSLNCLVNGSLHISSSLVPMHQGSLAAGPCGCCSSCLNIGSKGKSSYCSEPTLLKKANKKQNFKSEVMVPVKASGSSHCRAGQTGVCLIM
Chain of Proto-oncogene tyrosine-protein kinase Src (Homo sapiens) (P12931 2-536 limits assumed): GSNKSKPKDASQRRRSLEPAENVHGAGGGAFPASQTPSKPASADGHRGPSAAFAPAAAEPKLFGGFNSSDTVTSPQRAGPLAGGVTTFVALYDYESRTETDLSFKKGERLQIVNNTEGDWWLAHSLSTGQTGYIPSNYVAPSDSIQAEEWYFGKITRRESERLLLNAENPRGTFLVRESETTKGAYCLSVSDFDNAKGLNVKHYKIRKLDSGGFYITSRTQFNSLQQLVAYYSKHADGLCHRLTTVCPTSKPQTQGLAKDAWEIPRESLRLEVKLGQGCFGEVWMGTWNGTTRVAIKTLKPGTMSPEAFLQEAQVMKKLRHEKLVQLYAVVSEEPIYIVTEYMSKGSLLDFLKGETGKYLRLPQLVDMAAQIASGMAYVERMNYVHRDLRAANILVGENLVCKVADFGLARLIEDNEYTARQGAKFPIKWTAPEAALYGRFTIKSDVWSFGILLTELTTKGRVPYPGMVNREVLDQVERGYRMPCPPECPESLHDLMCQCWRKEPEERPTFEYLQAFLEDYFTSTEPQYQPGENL

Turning to `O=C(N[C@@H](C1CC1)C(F)(F)F)c1cc(-c2cnn3cc(-c4ccc(F)cc4)cnc23)cs1`, the fold change (FC) worked out at 0.03 in assay [1], 0 in [2] and 0 in [5]. Also, the inhibition (usually how much of the control response was suppressed) amounted to 8% in assay [3] and 0% in assay [4].

In the case of `CNC(=O)c1ccccc1Oc1nc(Nc2cc(OC)c(OC)c(OC)c2)ncc1Br`, the inhibition in assay [6] turned out to be 0%. For the same compound, the results for the fold change (FC) in assay [7], in [8] and in [9] were 0.16, 0.15 and 0.22, respectively.

For the compound `CC(C)[C@H](NC(=O)c1cc(-c2cnn3cc(-c4ccc(OCCN5CCCCC5)cc4)cnc23)cs1)C(F)(F)F`, the values for the inhibition in [10] and in assay [12] were 0% and 31%, respectively. For the same compound, the IC50 (in general, the concentration at which inhibition is half-maximal) in assay [11] stood at 1.6 nM.
